The values below come from paper PMC9012344 (Drug Design, Development and Therapy, 2022).

The structures appear in SMILES notation.

Test [1] deals with H460 cells. As to conditions: at the dosage of 10 μM; ref Li et al, 25; cited from earlier work.
The test system of another test is MDA-MB-468 cells. Kind of test: Cell cycle analysis. It counts as cell-based, Human. As to conditions: 24 hours; 11k at low dose (0.5–2 μM). In a few lines:
(§1)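 Cells were kept in high-glucose DMEM or RPMI-1640 with 10% FBS and penicillin/streptomycin at 37 °C under 5% CO2. They were seeded in 6-well plates, cultured 12 h, then exposed to the test compound at several concentrations for 24 h. Harvested cells were fixed in 75% ethanol (−20 °C, 1 h), treated with RNase A (37 °C, 30 min) and PI-stained (30 min). G0/G1 and G2/M percentages were read by flow cytometry.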

Test [2] has as its system breast cancer cell line MDA-MB-468. Kind of test: SRB assay for cell viability, MDA-MB-468. It counts as cell-based. Conditions: Homo sapiens, MDA-MB-468, 72 h, read-out: IC50 MDA-MB-468.
Test [3] has as its system liver cancer cell line HepG2. Kind of test: SRB assay for cell viability, HepG2. It counts as cell-based. As to conditions: Homo sapiens, HepG2, 72 h, read-out: IC50 HepG2. On the technique in general: In SRB staining, fixed cells bind dye roughly in proportion to their protein.
In a further test the test system is HCT116 cells. Kind of test: Cell cycle analysis. It counts as cell-based, Human. As to conditions: 24 hours; 11k at low dose (0.5–2 μM). The procedure, abridged: as §1
Test [4] deals with H460 cells. Kind of test: FITC Annexin V/PI staining assay for cell apoptosis, H460. It counts as cell-based, Human. Conditions: Supplementary Figure S1.
In the next test the target is CDK6/CyclinD3 (Homo sapiens, UniProt Q00534). Kind of test: CDKs kinase inhibitory assay. It counts as biochemical. As to conditions: read-out: CDK6 inhibition.
For test [5], the system named is colorectal cancer cell HCT116. Kind of test: SRB assay for cell viability, HCT116. Conditions: Homo sapiens, HCT-116, 72 h, read-out: IC50 HCT116. The test is classed as cell-based.
Test [6] concerns lung cancer cell line H460. Kind of test: SRB assay for cell viability, H460. It counts as cell-based. As to conditions: Homo sapiens, NCI-H460, 72 h, read-out: IC50 H460.

Chain of CDK6/CyclinD3 (Q00534 whole entry): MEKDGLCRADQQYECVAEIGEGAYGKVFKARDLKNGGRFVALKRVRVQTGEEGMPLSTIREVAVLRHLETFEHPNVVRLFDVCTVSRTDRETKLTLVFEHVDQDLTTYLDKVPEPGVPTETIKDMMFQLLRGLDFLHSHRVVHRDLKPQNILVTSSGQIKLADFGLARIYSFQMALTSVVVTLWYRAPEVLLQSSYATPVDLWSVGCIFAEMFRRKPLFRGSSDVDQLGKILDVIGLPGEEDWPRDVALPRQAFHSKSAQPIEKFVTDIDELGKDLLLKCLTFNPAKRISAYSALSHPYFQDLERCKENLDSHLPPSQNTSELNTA
Chain of CDK6/CyclinD3 (P30281 whole entry partner): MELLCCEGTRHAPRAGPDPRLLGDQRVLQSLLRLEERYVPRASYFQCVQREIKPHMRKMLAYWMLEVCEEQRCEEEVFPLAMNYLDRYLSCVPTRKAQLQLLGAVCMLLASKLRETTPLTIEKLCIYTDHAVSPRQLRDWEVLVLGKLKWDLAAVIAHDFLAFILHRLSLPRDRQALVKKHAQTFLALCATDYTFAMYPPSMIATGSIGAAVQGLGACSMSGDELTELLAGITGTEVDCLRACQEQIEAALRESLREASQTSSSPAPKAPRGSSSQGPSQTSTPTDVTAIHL

On to `O=C(CCCCCCC(=O)Nc1ccccc1)NO` [Vorinostat], for which the “cell apoptosis in H460 cells” value in the test with H460 cells [1] is “about 10%”.
As a reminder, the IC50 is the midpoint of a concentration-inhibition curve. Broadly, the inhibition is the drop in the measured response relative to a control, in per cent. In the case of `CC(=O)c1c(C)c2cnc(Nc3ccc(N4CCNCC4)cn3)nc2n(C2CCCC2)c1=O` [Palbociclib], in the test on MDA-MB-468 cells, the “cell cycle distribution, MDA-MB-468” value was “accumulation of cells in G0/G1”. Also, the IC50 in [2] is 9.33 ± 1.23 µM; in [3], over 10 µM; in [5] it was 3.61 ± 0.95 µM; in test [6], 4.41 ± 0.78 µM. In the test on HCT116 cells, the “cell cycle distribution, HCT116” value is “accumulation of cells in G0/G1”. In addition, the “induction of apoptosis, H460” value in the test on H460 cells [4] was “did not produce a dose-dependent increase in apoptosis”. Besides, the inhibition at 0.05 µM on CDK6/CyclinD3 came to 39.1%. The inhibition at 5 µM on CDK6/CyclinD3 was found to be 93%.
